Reference: ChEMBL document CHEMBL1800057, “Discovery of dual inducible/neuronal nitric oxide synthase (iNOS/nNOS) inhibitor development candidate 4-((2-cyclobutyl-1H-imidazo[4,5-b]pyrazin-1-yl)methyl)-7,8-difluoroquinolin-2(1H)-one (KD7332) part 2: identification of a novel, potent, and selective series of benzimidazole-quinolinone …” (J Med Chem, 2010)

Assays:
[1] = Plasma clearance in rhesus monkey at 3 mg/kg, iv and 10 mg/kg, po; assay type: ADME, organism-based, Macaca mulatta
How it was run: (§1)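 Rhesus pharmacokinetics: 3 mg/kg iv and 10 mg/kg po, HCl salt. Clp, t1/2, Vdss, Cmax, AUC, oral t1/2 and %F reported.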

[2] = Half life in rhesus monkey at 3 mg/kg, iv and 10 mg/kg, po; assay type: ADME, organism-based, Macaca mulatta; settings: in vivo; how it was run: as §1
[3] = Volume of distribution at steady state in rhesus monkey at 3 mg/kg, iv and 10 mg/kg, po; assay type: ADME, organism-based, Macaca mulatta; settings: in vivo, read-out: Vdss; how it was run: as §1
[4] = Cmax in rhesus monkey at 3 mg/kg, iv and 10 mg/kg, po; assay type: ADME, organism-based, Macaca mulatta; settings: in vivo; how it was run: as §1
[5] = AUC in rhesus monkey at 3 mg/kg, iv and 10 mg/kg, po; assay type: ADME, organism-based, Macaca mulatta; settings: plasma; how it was run: as §1
[6] = Half life in rhesus monkey at 10 mg/kg, po; assay type: ADME, organism-based, Macaca mulatta; set-up: dose 10 mg/kg, route oral; settings: in vivo
[7] = Bioavailability in rhesus monkey at 3 mg/kg, iv and 10 mg/kg, po; assay type: ADME, organism-based, Macaca mulatta; settings: in vivo; how it was run: as §1
[8] = biological target: Nitric oxide synthase, inducible (Homo sapiens, UniProt P35228); assay: Inhibition of human iNOS expressed in HEK293 cells assessed as inhibition of nitric oxide production after 18 hrs using 2,3-diaminonaphthalene by fluorescence assay; assay type: cell-based
How it was run: (§2)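 HEK293 cells grown to ~70% confluence in DMEM/10% FBS with pen/strep, transiently transfected with 10 μg human or murine iNOS plasmid plus Fugene 6 for 4 h at 37 °C, 10% CO2. Cells replated at 5e5 cells/mL and dosed with compound at once; 1400W (100 μM final) as positive control. After 18 h, DAN (10 μg/mL final) in HCl (0.1 N final) added for 20 min at room temperature. Fluorescence read after NaOH (0.12 N final).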

[9] = biological target: T1, Nitric oxide synthase 1 (Homo sapiens, UniProt P29475); assay: Inhibition of human nNOS expressed in HEK293 cells assessed as inhibition ionomycin induced nitric oxide production incubated for 24 hrs measured after 18 hrs of ionomycin challenge using 2,3-diaminonaphthalene by fluorescence assay; assay type: cell-based
How it was run: (§3)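 HEK293 cells transfected for 4 h at 37 °C with human nNOS (10 μg) or human eNOS (15 μg) plasmid (Fugene 6, 3:1). Cells replated at 5e5 cells/mL and dosed with compound at once; SEITU (100 μM final) as positive control. After 24 h, cells activated with A23187 (83 nM final) for eNOS or ionomycin (30 μM final) for nNOS. NO read 18 h later as nitrite-DAN fluorescence.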

[10] = biological target: T2, Nitric oxide synthase 3 (Homo sapiens, UniProt P29474); assay: Inhibition of human eNOS expressed in HEK293 cells assessed as inhibition A23187 induced nitric oxide production incubated for 24 hrs measured after 18 hrs of […] challenge using 2,3-diaminonaphthalene by fluorescence assay; assay type: cell-based; how it was run: as §3
T2 sequence (P29474 whole entry): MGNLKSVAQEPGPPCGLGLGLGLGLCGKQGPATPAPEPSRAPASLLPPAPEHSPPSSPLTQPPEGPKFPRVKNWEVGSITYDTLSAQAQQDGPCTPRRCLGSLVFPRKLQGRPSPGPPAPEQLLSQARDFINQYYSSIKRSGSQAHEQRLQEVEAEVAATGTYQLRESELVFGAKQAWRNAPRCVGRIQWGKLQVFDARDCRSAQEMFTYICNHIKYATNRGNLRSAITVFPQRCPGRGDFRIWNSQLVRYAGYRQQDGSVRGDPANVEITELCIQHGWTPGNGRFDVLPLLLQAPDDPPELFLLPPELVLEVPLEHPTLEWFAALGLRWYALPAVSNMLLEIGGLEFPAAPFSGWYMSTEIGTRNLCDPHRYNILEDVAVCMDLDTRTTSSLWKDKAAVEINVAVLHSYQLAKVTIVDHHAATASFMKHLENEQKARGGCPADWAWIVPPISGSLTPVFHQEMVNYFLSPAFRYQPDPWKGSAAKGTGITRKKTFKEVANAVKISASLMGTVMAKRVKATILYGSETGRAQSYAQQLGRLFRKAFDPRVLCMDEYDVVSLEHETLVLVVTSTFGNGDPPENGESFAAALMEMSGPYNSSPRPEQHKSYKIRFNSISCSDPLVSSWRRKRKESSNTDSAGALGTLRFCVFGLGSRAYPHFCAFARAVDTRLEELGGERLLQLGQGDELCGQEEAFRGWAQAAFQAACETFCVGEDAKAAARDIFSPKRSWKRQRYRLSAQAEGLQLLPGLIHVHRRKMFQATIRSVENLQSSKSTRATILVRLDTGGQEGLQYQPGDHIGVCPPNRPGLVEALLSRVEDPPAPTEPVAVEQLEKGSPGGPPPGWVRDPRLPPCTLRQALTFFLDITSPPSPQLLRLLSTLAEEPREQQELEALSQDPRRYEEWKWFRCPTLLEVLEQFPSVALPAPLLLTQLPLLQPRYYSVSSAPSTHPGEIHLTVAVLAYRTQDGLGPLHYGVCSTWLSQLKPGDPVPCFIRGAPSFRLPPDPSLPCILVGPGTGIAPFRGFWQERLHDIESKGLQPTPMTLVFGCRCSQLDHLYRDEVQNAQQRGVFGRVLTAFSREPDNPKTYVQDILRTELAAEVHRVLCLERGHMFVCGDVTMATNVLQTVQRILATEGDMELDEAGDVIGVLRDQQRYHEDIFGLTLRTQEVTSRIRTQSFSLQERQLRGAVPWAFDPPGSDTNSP

[11] = test system: Liver; assay: Half life in mouse liver microsomes assessed as formation of oxidation product and glucuronide conjugate; assay type: ADME, Microsome
How it was run: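 Mouse liver microsomes run under combined phase I oxidation and phase II glucuronide conjugation; half-life reported in minutes.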

[12] = species on record: Homo sapiens; assay: Ratio of IC50 for human eNOS to EC50 for human iNOS
[13] = species on record: Homo sapiens; assay: Ratio of IC50 for human nNOS to EC50 for human iNOS
[14] = biological target: T3, Nitric oxide synthase 3 (Homo sapiens) (UniProt P29474); assay: Inhibition of human eNOS expressed in HEK293 cells assessed as inhibition A23187 induced nitric oxide production at 100 uM incubated for 24 hrs measured after 18 hrs of […] challenge using 2,3-diaminonaphthalene by fluorescence assay; assay type: cell-based
T3 sequence (whole entry): T2 sequence (P29474 whole entry)

[15] = biological target: T1, Nitric oxide synthase 1; assay: Inhibition of human nNOS expressed in HEK293 cells assessed as inhibition ionomycin induced nitric oxide production at 10 uM incubated for 24 hrs measured after 18 hrs of ionomycin challenge using 2,3-diaminonaphthalene by fluorescence assay; assay type: cell-based
[16] = Plasma clearance in mouse at 3 mg/kg, iv and 10 mg/kg, po; assay type: ADME, organism-based
[17] = Volume of distribution at steady state in mouse at 3 mg/kg, iv and 10 mg/kg, po; assay type: ADME, organism-based; settings: in vivo, read-out: Vdss
[18] = Cmax in mouse at 3 mg/kg, iv and 10 mg/kg, po; assay type: ADME, organism-based; settings: in vivo
[19] = AUC in mouse at 3 mg/kg, iv and 10 mg/kg, po; assay type: ADME, organism-based; settings: plasma
[20] = Half life in mouse at 10 mg/kg, po; assay type: ADME, organism-based; set-up: dose 10 mg/kg, route oral; settings: in vivo
[21] = Oral bioavailability in mouse at 10 mg/kg; assay type: ADME, organism-based; settings: in vivo
[22] = biological target: T4, Nitric oxide synthase, inducible (Mus musculus, UniProt P29477); assay: Inhibition of mouse iNOS expressed in HEK293 cells assessed as inhibition of nitric oxide production after 18 hrs using 2,3-diaminonaphthalene by fluorescence assay; assay type: cell-based; how it was run: as §2
T4 sequence (P29477 whole entry): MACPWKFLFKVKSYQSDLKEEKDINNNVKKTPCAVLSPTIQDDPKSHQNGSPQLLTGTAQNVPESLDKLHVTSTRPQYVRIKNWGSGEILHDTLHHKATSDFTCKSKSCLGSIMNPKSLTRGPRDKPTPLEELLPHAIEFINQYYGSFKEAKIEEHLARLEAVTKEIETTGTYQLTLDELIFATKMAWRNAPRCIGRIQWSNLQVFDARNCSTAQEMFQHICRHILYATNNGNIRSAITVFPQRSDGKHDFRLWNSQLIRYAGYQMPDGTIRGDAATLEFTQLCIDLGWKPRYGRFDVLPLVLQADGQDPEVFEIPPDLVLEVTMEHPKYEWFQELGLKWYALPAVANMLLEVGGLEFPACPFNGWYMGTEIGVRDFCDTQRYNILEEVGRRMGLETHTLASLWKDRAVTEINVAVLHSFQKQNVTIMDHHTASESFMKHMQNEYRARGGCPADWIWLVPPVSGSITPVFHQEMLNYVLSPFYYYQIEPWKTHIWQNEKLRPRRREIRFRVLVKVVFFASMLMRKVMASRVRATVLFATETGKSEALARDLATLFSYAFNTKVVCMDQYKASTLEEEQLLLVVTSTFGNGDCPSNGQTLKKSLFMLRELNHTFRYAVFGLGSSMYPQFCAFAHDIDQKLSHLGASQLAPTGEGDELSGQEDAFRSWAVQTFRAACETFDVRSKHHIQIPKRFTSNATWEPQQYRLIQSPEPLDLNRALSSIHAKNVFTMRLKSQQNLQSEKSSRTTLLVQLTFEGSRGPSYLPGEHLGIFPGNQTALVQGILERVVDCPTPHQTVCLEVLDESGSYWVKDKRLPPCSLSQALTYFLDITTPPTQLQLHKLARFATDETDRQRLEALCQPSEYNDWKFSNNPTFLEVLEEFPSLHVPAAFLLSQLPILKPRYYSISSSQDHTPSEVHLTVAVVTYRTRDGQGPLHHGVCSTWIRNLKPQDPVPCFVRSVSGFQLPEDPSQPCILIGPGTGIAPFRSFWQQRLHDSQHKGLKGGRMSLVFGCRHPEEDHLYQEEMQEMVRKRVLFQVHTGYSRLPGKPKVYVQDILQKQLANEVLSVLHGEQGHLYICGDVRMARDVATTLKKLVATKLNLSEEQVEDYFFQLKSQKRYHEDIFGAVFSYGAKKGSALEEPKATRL

[23] = test system: Mus musculus; assay: Inhibition of LPS-induced iNOS activation in BALB/c mouse assessed as plasma nitrate levels at 30 mg/kg administered via oral gavage before LPS challenge measured after 6 to 8 hrs using 2,3-diaminonaphthalene by fluorescence assay relative to control; assay type: functional
How it was run: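 Male BALB/c mice dosed by oral gavage (90% PEG/5% Tween 80/5% PVP + 0.5% w/v CMC) immediately before LPS (10 mg/kg ip in 0.9% NaCl). Mice killed at 6 h. EDTA plasma analysed for nitrate and drug levels; nitrite measured by DAN fluorescence.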

[24] = Half life in mouse at 3 mg/kg, iv and 10 mg/kg, po; settings: in vivo

T1 sequence (P29475 whole entry): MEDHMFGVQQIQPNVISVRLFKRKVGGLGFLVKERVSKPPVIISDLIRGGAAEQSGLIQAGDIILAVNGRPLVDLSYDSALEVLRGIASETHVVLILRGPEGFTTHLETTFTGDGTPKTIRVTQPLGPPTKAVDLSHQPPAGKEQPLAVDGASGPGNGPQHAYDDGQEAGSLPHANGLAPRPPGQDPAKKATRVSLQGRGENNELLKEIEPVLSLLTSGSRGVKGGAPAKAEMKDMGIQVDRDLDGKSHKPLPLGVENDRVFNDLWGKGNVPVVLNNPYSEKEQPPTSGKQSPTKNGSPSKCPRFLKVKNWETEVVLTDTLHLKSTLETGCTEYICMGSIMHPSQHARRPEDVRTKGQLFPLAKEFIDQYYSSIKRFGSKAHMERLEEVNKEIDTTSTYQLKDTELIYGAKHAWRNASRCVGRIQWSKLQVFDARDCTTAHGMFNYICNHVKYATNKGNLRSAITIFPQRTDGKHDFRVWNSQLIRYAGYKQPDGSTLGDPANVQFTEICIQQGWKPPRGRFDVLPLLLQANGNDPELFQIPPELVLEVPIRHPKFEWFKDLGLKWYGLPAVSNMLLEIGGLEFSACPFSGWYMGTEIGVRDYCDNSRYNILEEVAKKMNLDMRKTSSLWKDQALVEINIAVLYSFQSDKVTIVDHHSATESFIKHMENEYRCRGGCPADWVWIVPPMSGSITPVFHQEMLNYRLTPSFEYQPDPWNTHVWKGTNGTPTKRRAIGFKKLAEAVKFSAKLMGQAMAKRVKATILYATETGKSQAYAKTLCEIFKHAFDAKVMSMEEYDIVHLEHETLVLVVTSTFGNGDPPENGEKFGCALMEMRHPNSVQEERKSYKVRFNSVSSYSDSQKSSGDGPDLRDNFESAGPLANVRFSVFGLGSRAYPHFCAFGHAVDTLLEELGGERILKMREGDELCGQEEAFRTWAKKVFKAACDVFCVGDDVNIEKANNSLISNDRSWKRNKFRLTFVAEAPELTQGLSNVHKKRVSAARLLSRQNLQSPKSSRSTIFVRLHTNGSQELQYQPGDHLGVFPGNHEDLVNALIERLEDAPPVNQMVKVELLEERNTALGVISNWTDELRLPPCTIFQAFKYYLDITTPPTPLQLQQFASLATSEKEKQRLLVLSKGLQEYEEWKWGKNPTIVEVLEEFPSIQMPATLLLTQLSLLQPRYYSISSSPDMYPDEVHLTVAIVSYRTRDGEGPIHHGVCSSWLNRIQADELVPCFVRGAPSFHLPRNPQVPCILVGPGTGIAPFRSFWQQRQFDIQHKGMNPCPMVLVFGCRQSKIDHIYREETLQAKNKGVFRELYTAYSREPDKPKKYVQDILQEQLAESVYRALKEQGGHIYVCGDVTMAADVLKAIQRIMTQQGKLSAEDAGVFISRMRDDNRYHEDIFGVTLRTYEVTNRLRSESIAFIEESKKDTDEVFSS
Chain of Nitric oxide synthase, inducible (Homo sapiens, UniProt P35228) (P35228 whole entry): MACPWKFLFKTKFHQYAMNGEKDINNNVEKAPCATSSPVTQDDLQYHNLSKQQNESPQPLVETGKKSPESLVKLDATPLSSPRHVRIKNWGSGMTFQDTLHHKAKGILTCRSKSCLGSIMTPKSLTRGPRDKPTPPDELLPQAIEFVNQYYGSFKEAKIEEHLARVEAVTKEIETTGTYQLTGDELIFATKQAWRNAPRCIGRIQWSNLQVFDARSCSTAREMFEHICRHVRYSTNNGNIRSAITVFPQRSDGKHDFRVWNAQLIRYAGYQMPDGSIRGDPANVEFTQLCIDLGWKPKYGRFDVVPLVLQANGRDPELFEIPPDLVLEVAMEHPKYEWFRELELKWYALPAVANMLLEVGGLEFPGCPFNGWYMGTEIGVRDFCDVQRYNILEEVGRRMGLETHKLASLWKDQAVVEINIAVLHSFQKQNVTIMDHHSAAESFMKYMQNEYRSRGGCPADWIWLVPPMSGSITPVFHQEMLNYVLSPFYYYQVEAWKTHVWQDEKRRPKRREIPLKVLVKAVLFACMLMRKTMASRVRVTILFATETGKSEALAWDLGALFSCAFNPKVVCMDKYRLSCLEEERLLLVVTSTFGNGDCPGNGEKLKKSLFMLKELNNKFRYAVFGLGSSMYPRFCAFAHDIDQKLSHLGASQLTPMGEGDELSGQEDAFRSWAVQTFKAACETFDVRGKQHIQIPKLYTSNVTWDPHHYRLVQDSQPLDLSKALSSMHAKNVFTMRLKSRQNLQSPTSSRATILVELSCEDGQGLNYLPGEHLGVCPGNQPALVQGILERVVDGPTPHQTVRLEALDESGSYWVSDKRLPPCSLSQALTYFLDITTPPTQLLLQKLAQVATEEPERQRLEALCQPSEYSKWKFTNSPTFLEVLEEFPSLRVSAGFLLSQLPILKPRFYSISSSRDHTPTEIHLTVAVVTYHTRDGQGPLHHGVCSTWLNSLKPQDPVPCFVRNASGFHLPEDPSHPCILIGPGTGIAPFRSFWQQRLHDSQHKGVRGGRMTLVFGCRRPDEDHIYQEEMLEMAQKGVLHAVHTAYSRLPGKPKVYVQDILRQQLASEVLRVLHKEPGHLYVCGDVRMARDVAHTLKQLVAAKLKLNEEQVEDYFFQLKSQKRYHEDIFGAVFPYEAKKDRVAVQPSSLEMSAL

Structure (SMILES) | clearance [1] | half-life [2] | Vd [3] | Cmax [4] | AUC [5] | half-life [6] | bioavailability [7] | EC50 [8] | EC50 [9] | EC50 [10] | t1/2 [11] | Ratio EC50 [12] | Ratio EC50 [13] | other results
O=c1cc(Cn2c(-c3ccccn3)nc3ccccc32)c2ccc(F)c(F)c2[nH]1 | – | – | – | – | – | – | – | 18 µM | > 10 µM | > 100 µM | 1.1 h | > 6 | > 0.5 | inhibition [14]: < 50%; inhibition [15]: < 50%
Cc1ncsc1-c1nc2ccccc2n1Cc1cc(=O)[nH]c2c(F)c(F)ccc12 | – | – | – | – | – | – | – | 1.8 µM | 1.5 µM | 6.8 µM | 1.63 h | 3.8 | 0.8 | clearance [16]: 12 mL/min/kg; Vd [17]: 1.2 L/kg; Cmax [18]: 3800 ng/mL; AUC [19]: 5670 ng·h/mL; half-life [20]: 3.1 h; bioavailability [21]: 39%; EC50 [22]: 10.3 µM; inhibition in vivo at 30 mg/kg [23]: 30%; half-life [24]: 2.3 h
CC(C)Cc1nc2nccnc2n1Cc1cc(=O)[nH]c2c(F)c(F)ccc12.Cl | 18 mL/min/kg | 21 h | 19 L/kg | 210 ng/mL | 3200 ng·h/mL | 15 h | 59% | – | – | – | – | – | – | –

Continued, in another order:

clearance [1] | half-life [2] | Vd [3] | Cmax [4] | AUC [5] | half-life [6] | bioavailability [7] | EC50 [8] | EC50 [9] | EC50 [10] | t1/2 [11] | Ratio EC50 [12] | Ratio EC50 [13] | Structure (SMILES) | other results
4.3 mL/min/kg | 6.8 h | 1.2 L/kg | 1800 ng/mL | 23000 ng·h/mL | 10 h | 93% | – | – | – | – | – | – | Cl.O=c1cc(Cn2c(C3CCC3)nc3nccnc32)c2cccc(F)c2[nH]1 | –
8.6 mL/min/kg | 6.6 h | 1.8 L/kg | 3400 ng/mL | 21000 ng·h/mL | 6.1 h | 100% | – | – | – | – | – | – | Cl.O=c1cc(Cn2c(C3CC(F)(F)C3)nc3nccnc32)c2cccc(F)c2[nH]1 | –
